Our source for the MIC, CC50 and selectivity ratio values is ChEMBL document CHEMBL4706624, “Synthesis and evaluation of new quinazoline-benzimidazole hybrids as potent anti-microbial agents against multidrug resistant Staphylococcus aureus and Mycobacterium tuberculosis” (Eur J Med Chem, 2021).

≈ marks a conversion by molar mass, not a printed value.

One data set deals with Escherichia coli. Kind of data set: Antibacterial activity against Escherichia coli ATCC 25922 measured after 16 to 18 hrs. The settings on record: time 16-18 hrs. In kind it is functional. Put shortly:
(§1)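 Broth microdilution MIC. Strains grown on MHA; a single colony was grown overnight in CA-MHB at 37 °C with shaking for 18–24 h. Cultures were diluted by OD600 to ~10⁶ cfu/mL and exposed to compound at […]. Plates were incubated at 37 °C for 16-18 h. MIC = lowest concentration with no visible growth. Levofloxacin was the reference. Three independent runs, each in duplicate.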

For data set [1], the system named is Staphylococcus aureus. Put plainly: Antibacterial activity against Staphylococcus aureus ATCC 29213 measured after 16 to 18 hrs. It counts as functional. The following applies: time 16-18 hrs. Put shortly: as §1
A further data set concerns Klebsiella pneumoniae. Kind of data set: Antibacterial activity against Klebsiella pneumoniae BAA-1705 measured after 16 to 18 hrs. In kind it is functional. The following applies: ATCC BAA-1705, time 16-18 hrs. Put shortly: as §1
The test system of another data set is Acinetobacter baumannii. Kind of data set: Antibacterial activity against Acinetobacter baumannii BAA1605 measured after 16 to 18 hrs. The following applies: time 16-18 hrs. It counts as functional. Put shortly: as §1
The next data set concerns Pseudomonas aeruginosa. Put plainly: Antibacterial activity against Pseudomonas aeruginosa ATCC 27853 measured after 16 to 18 hrs. The settings on record: time 16-18 hrs. It counts as functional. Put shortly: as §1
For data set [2], the system named is Mycobacterium tuberculosis. Kind of data set: Antitubercular activity against Mycobacterium tuberculosis H37Rv ATCC 27294 measured after 7 days by broth microdilution method. The settings on record: H37Rv ATCC 27294, 168 h, time 7 day. It counts as functional. Put shortly: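 H37Rv in Middlebrook 7H9 with 10% ADC, 0.2% glycerol, 0.05% Tween-80. Inoculum ~10⁶ cfu/mL set by OD600. Twofold serial dilutions, 0.0064–0.00005 g/100 mL. Incubated at 37 °C for 7 days, then Presto blue resazurin read-out. MIC = lowest concentration inhibiting visible growth. Triplicate runs, each in duplicate.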

In data set [3] the test system is Mycobacteroides abscessus. Put plainly: Antimycobacterial activity against Mycobacterium abscessus ATCC 19977 by broth microdilution method. It counts as functional. The method, boiled down: (§2)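 Broth microdilution MIC in Middlebrook 7H9 with 10% ADC-Tween-80 (BSA, dextrose, 0.2% glycerol, 0.05% Tween-80). Inoculum ~10⁶ cfu/mL set by OD600. Compounds were twofold serially diluted, 0.0064–0.00005 g/100 mL (DMSO stocks). Presto blue resazurin dye was used as read-out. MIC = lowest concentration inhibiting visible growth. Triplicate runs, each in duplicate.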

The subject of data set [4] is Mycolicibacterium fortuitum. Put plainly: Antimycobacterial activity against Mycobacterium fortuitum ATCC 6841 by broth microdilution method. In kind it is functional. The method, boiled down:
as §2
On the technique in general: Broth dilution looks for growth in wells or tubes with falling amounts of substance.

A further data set deals with Mycobacteroides chelonae. Put plainly: Antimycobacterial activity against Mycobacterium chelonae ATCC 35752 by broth microdilution method. It counts as functional. Put shortly: as §2
Data set [5] in a line: Cytotoxicity against African green monkey Vero cells assessed as reduction in cell viability measured after 72 hrs by MTT assay. It counts as cell-based. The following applies: chlorocebus sabaeus. Put shortly:
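Vero cells (ATCC CCL-81), ~10³ cells/well, held 24 h at 37 °C in 5% CO₂. Compound at 100–5 mg/L for 72 h. MTT was added for 4 h, formazan dissolved in DMSO, OD read at 540 nm. CC50 = concentration giving 50% viability reduction. Doxorubicin was the positive control. Triplicate.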
A general note: Formazan colour is commonly taken as a measure of viable cells.

A short description of data set [6]: Selectivity index, ratio of CC50 for cytotoxicity against African green monkey Vero cells to MIC for antibacterial activity against Staphylococcus aureus ATCC 29213. In kind it is toxicity, cell-based. The following applies: read-out: Selectivity Index. Put shortly:
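SI = Vero CC50 (MTT, 72 h) divided by MIC against S. aureus ATCC 29213 (CA-MHB broth microdilution, 16-18 h, 37 °C).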

Data set [7] relates to Staphylococcus aureus. Kind of data set: Antibacterial activity against methicillin-sensitive Staphylococcus aureus ATCC 29213 measured after 16 to 18 hrs. The settings on record: time 16-18 hrs. It counts as functional. Put shortly: as §1
The subject of data set [8] is Staphylococcus aureus. Put plainly: Antibacterial activity against methicillin-resistant Staphylococcus aureus NR100 measured after 16 to 18 hrs. It counts as functional. The following applies: time 16-18 hrs. The method, boiled down: as §1
Data set [9] has as its system Staphylococcus aureus. Put plainly: Antibacterial activity against methicillin-resistant Staphylococcus aureus NR119 measured after 16 to 18 hrs. In kind it is functional. The settings on record: time 16-18 hrs. The method, boiled down:
as §1

The subject of data set [10] is Staphylococcus aureus. Put plainly: Antibacterial activity against methicillin-resistant Staphylococcus aureus NR10129 measured after 16 to 18 hrs. It counts as functional. The settings on record: time 16-18 hrs. The method, boiled down: as §1
Data set [11] has as its system Staphylococcus aureus. Kind of data set: Antibacterial activity against methicillin-resistant Staphylococcus aureus NR10198 measured after 16 to 18 hrs. It counts as functional. The settings on record: time 16-18 hrs. Put shortly:
as §1

Data set [12] has as its system Staphylococcus aureus. Put plainly: Antibacterial activity against methicillin-resistant Staphylococcus aureus NR10192 measured after 16 to 18 hrs. It counts as functional. The settings on record: time 16-18 hrs. Put shortly: as §1
Data set [13] relates to Staphylococcus aureus. Put plainly: Antibacterial activity against methicillin-resistant Staphylococcus aureus NR10186 measured after 16 to 18 hrs. It counts as functional. The following applies: time 16-18 hrs. The method, boiled down:
as §1

The test system of data set [14] is Staphylococcus aureus. Kind of data set: Antibacterial activity against methicillin-resistant Staphylococcus aureus NR10193 measured after 16 to 18 hrs. It counts as functional. The following applies: time 16-18 hrs. The method, boiled down: as §1
Data set [15] concerns Staphylococcus aureus. Kind of data set: Antibacterial activity against methicillin-resistant Staphylococcus aureus NR10194 measured after 16 to 18 hrs. It counts as functional. The following applies: time 16-18 hrs. The method, boiled down: as §1
Data set [16] deals with Staphylococcus aureus. Put plainly: Antibacterial activity against methicillin-resistant Staphylococcus aureus NR10191 measured after 16 to 18 hrs. In kind it is functional. The settings on record: time 16-18 hrs. The method, boiled down:
as §1

Data set [17] has as its system Staphylococcus aureus. Kind of data set: Antibacterial activity against vancomycin-resistant Staphylococcus aureus VRS1 measured after 16 to 18 hrs. It counts as functional. The following applies: time 16-18 hrs. The method, boiled down:
as §1

In data set [18] the test system is Staphylococcus aureus. Put plainly: Antibacterial activity against vancomycin-resistant Staphylococcus aureus VRS4 measured after 16 to 18 hrs. It counts as functional. The following applies: time 16-18 hrs. Put shortly: as §1
Data set [19] concerns Staphylococcus aureus. Kind of data set: Antibacterial activity against vancomycin-resistant Staphylococcus aureus VRS12 measured after 16 to 18 hrs. In kind it is functional. The settings on record: time 16-18 hrs. Put shortly: as §1

Take `COc1ccc(-c2nc(Nc3ccc(-c4nc5cc(Cl)ccc5[nH]4)cc3)c3ccccc3n2)cc1OC`: the MIC – broadly, the lowest concentration found to suppress growth – with Escherichia coli was more than 64 µg/mL; against Staphylococcus aureus [1] it was 16 µg/mL (≈ 31.5 µM); in the data set on Klebsiella pneumoniae, more than 64 µg/mL; against Acinetobacter baumannii, more than 64 µg/mL; in the data set with Pseudomonas aeruginosa, more than 64 µg/mL; in data set [2], 32 µg/mL (≈ 63 µM). For the same compound, the minimal inhibitory concentration (MIC) (in [3]; in data set [4]; in the data set on Mycobacteroides chelonae) was more than 64 µg/mL in each case. For the same compound, in [5], the CC50 (in general, the concentration that lowers cell viability or growth by half) at 72 h was more than 100 µg/mL. In addition, in data set [6], the selectivity ratio is more than 6.25.
In the case of `O=[N+]([O-])c1ccc2[nH]c(-c3ccc(Nc4nc(-c5ccccc5)nc5ccccc45)cc3)nc2c1`, the minimal inhibitory concentration (MIC) against Escherichia coli was more than 64 µg/mL; against Staphylococcus aureus [1] it was more than 64 µg/mL; against Klebsiella pneumoniae it was more than 64 µg/mL; against Acinetobacter baumannii, more than 64 µg/mL; with Pseudomonas aeruginosa, more than 64 µg/mL; in data set [2] it was 8 µg/mL (≈ 17.4 µM). Further, the MIC (in [3]; in data set [4]; against Mycobacteroides chelonae) was more than 64 µg/mL in each case. For the same compound, the CC50 at 72 h in data set [5] amounted to 100 µg/mL (≈ 218 µM). Besides, the selectivity ratio in [6] was 12.5.
In the case of `C[C@H]1COc2c(N3CCN(C)CC3)c(F)cc3c(=O)c(C(=O)O)cn1c23.C[C@H]1COc2c(N3CCN(C)CC3)c(F)cc3c(=O)c(C(=O)O)cn1c23.O` [LEVOFLOXACIN], the minimum inhibitory concentration (MIC) was found to be 0.125 µg/mL against Escherichia coli; 0.015 µg/mL in the data set with Staphylococcus aureus [1]; 64 µg/mL with Klebsiella pneumoniae; 0.5 µg/mL with Pseudomonas aeruginosa; 1 µg/mL in data set [3]; 0.03 µg/mL in data set [4]. The MIC against Mycobacteroides chelonae came out at 0.03 µg/mL; in the data set with Staphylococcus aureus [7] it was 0.125 µg/mL; in the data set on Staphylococcus aureus [8], 0.25 µg/mL; in the data set with Staphylococcus aureus [9], 16 µg/mL; in the data set with Staphylococcus aureus [10] it was 0.25 µg/mL; against Staphylococcus aureus [11], 8 µg/mL. The MIC against Staphylococcus aureus [12] came out at 16 µg/mL; against Staphylococcus aureus [13], 8 µg/mL; against Staphylococcus aureus [14] it was 32 µg/mL; in the data set on Staphylococcus aureus [15] it was 0.125 µg/mL; against Staphylococcus aureus [16], 32 µg/mL; with Staphylococcus aureus [17], 32 µg/mL. For the same compound, the results for the MIC with Staphylococcus aureus [18] and in the data set with Staphylococcus aureus [19] were more than 64 µg/mL and 32 µg/mL, respectively.
Take `C[C@@H](O)[C@H]1C(=O)N2C(C(=O)O)=C(S[C@@H]3CN[C@H](C(=O)N(C)C)C3)[C@H](C)[C@H]12` [MEROPENEM]: the minimum inhibitory concentration (MIC) against Staphylococcus aureus [7] worked out at 0.0625 µg/mL (≈ 0.163 µM); against Staphylococcus aureus [8], 32 µg/mL (≈ 83.4 µM); against Staphylococcus aureus [9], 64 µg/mL (≈ 167 µM); in the data set on Staphylococcus aureus [10], 4 µg/mL (≈ 10.4 µM); with Staphylococcus aureus [11], 4 µg/mL (≈ 10.4 µM); against Staphylococcus aureus [12], 64 µg/mL (≈ 167 µM). The MIC in the data set with Staphylococcus aureus [13] was 8 µg/mL (≈ 20.9 µM); in the data set on Staphylococcus aureus [14] it was 64 µg/mL (≈ 167 µM); in the data set on Staphylococcus aureus [15], 1 µg/mL (≈ 2.61 µM); in the data set on Staphylococcus aureus [16] it was 64 µg/mL (≈ 167 µM); against Staphylococcus aureus [17], 64 µg/mL (≈ 167 µM); against Staphylococcus aureus [18], 64 µg/mL (≈ 167 µM). In the data set on Staphylococcus aureus [19], this compound yielded an MIC of 16 µg/mL (≈ 41.7 µM).
As for `COc1cccc(OC)c1C(=O)N[C@@H]1C(=O)N2[C@@H]1SC(C)(C)[C@@H]2C(=O)O` [METHICILLIN], the MIC in the data set with Staphylococcus aureus [7] is 1 µg/mL (≈ 2.63 µM); in the data set on Staphylococcus aureus [8] it was more than 64 µg/mL; with Staphylococcus aureus [9] it was more than 64 µg/mL; against Staphylococcus aureus [10] it was more than 64 µg/mL; in the data set on Staphylococcus aureus [11], more than 64 µg/mL; against Staphylococcus aureus [12], more than 64 µg/mL. Besides, the MIC against Staphylococcus aureus [13] is more than 64 µg/mL; in the data set on Staphylococcus aureus [14], more than 64 µg/mL; against Staphylococcus aureus [15], 32 µg/mL (≈ 84.1 µM); against Staphylococcus aureus [16], more than 64 µg/mL; against Staphylococcus aureus [17], more than 64 µg/mL; against Staphylococcus aureus [18], more than 64 µg/mL. This compound also returned an MIC with Staphylococcus aureus [19] of more than 64 µg/mL.
For `CN[C@H](CC(C)C)C(=O)N[C@H]1C(=O)N[C@@H](CC(N)=O)C(=O)N[C@H]2C(=O)N[C@H]3C(=O)N[C@H](C(=O)N[C@H](C(=O)O)c4cc(O)cc(O)c4-c4cc3ccc4O)[C@H](O)c3ccc(c(Cl)c3)Oc3cc2cc(c3O[C@@H]2O[C@H](CO)[C@@H](O)[C@H](O)[C@H]2O[C@H]2C[C@](C)(N)[C@H](O)[C@H](C)O2)Oc2ccc(cc2Cl)[C@H]1O` [VANCOMYCIN], the minimum inhibitory concentration (MIC) with Staphylococcus aureus [17], against Staphylococcus aureus [18] and against Staphylococcus aureus [19] was more than 64 µg/mL in each case.
